Measured values pooled from the literature.
Lines come from different studies, so protocols differ.
Observed: enzyme activity
Action: inhibitor
EGFR: Epidermal growth factor receptor (EGFR, Homo sapiens, UniProt P00533)
EGFR L858R/T790M: Epidermal growth factor receptor (EGFR, Homo sapiens, UniProt P00533, L858R/T790M)
EGFR L858R: Epidermal growth factor receptor (EGFR, Homo sapiens, UniProt P00533, L858R)

Compound	target	technique	notes	IC50
COc1cc2ncnc(NCCSc3ccc(Cl)cc3)c2cc1OC	EGFR	mobility shift	–	320 nM
Oc1ncnc2cc(Nc3nc(-c4ccc(Br)cc4)cs3)ccc12	EGFR	ELISA	–	4.96 nM
COc1cc2ncnc(Nc3ccc(F)c(Cl)c3)c2cc1NC(=O)N/N=C/c1cccn1CCCN(C)C	EGFR L858R/T790M	–	–	24.3 nM
CC(C)Cc1ccc(-c2nn(-c3ccc(S(C)(=O)=O)cc3)cc2/C=N/N=c2\[nH]c(-c3ccc([N+](=O)[O-])cc3)cs2)cc1	EGFR L858R	–	–	114 nM
C=CC(=O)Nc1cc(Nc2nccc(Nc3cc(Cl)c(F)cc3C(C)(C)O)n2)c(OC)cc1N1CC[C@@H](N(C)C)C1	EGFR	–	with preincubation	226 nM
COc1cc2ncnc(NCc3cccs3)c2cc1OC	EGFR	mobility shift	–	35 nM
OCc1ccc(Nc2ccc3ncnc(Nc4cccc(C(F)(F)F)c4)c3c2)cc1	EGFR	radiometric	–	8.67 nM
COc1cc2ncnc(Nc3ccc(F)c(Cl)c3)c2cc1NC(=O)N/N=C/c1cccn1CCN(C)C	EGFR	–	–	0.1 nM
OCc1ccc(Nc2ccc3c(Nc4cccc(C(F)(F)F)c4)ncnc3c2)cc1	EGFR	radiometric	–	2.53 nM
O=C(N/N=C/c1cccn1CCCN1CCCCC1)Nc1cc2c(Nc3ccc(F)c(Cl)c3)ncnc2cc1O[C@H]1CCOC1	EGFR L858R/T790M	–	–	11.4 nM
C=CC(=O)Nc1cc(Nc2nc(N3CCc4sccc4C3)c3cccnc3n2)c(OC)cc1N1CCC(N(C)C)CC1	EGFR	ELISA	–	> 1000 nM
Oc1ncnc2cc(Nc3nc(-c4ccc(Cl)cc4)cs3)ccc12	EGFR	ELISA	–	4.81 nM
CN1CCN(C/C=N/NC(=O)Nc2cc3c(Nc4ccc(F)c(Cl)c4)ncnc3cc2O[C@H]2CCOC2)CC1	EGFR	–	–	1.8 nM
COCCOc1cc2ncnc(Nc3ccc(OCCCn4ccnc4[N+](=O)[O-])c(Cl)c3)c2cc1OCCOC	EGFR	FRET	–	400 nM
O=C(N/N=C/CN1CCOCC1)Nc1cc2c(Nc3ccc(F)c(Cl)c3)ncnc2cc1O[C@H]1CCOC1	EGFR L858R/T790M	–	–	14.3 nM
C=C(Cl)C(=O)Nc1cc(Nc2nc(N3CCOCC3)c3sccc3n2)c(OC)cc1N(C)CCN(C)C	EGFR	ELISA	–	> 1000 nM

Compound	target	technique	notes	IC50
CCN(CC)C/C=N/NC(=O)Nc1cc2c(Nc3ccc(F)c(Cl)c3)ncnc2cc1O[C@H]1CCOC1	EGFR L858R/T790M	–	–	13.2 nM
C=C(Cl)C(=O)Nc1cc(Nc2nc(N3CCc4sccc4C3)c3sccc3n2)c(OC)cc1N(C)CCN(C)C	Epidermal growth factor receptor (EGFR, Homo sapiens, UniProt P00533, C797S/L858R/T790M)	ELISA	–	> 1000 nM
CN(C)C/C=N/NC(=O)Nc1cc2c(Nc3ccc(F)c(Cl)c3)ncnc2cc1O[C@H]1CCOC1	EGFR	–	–	0.2 nM
COc1cccc(CNc2ncnc3cc(Cl)ccc23)c1	EGFR	mobility shift	–	1700 nM
C=C(Cl)C(=O)Nc1cc(Nc2nc(Nc3cnn(C)c3)c3sccc3n2)c(OC)cc1N(C)CCN(C)C	EGFR	ELISA	–	100 nM
COCCOc1cc2ncnc(Nc3ccc(OCCn4ccnc4[N+](=O)[O-])c(Cl)c3)c2cc1OCCOC	EGFR	FRET	–	230 nM
Nc1ccc(-c2csc(Nc3ccc4c(O)ncnc4c3)n2)cc1	EGFR	ELISA	–	14.2 nM
COc1ccc(-c2nn(-c3ccc(S(C)(=O)=O)cc3)cc2/C=N/N=c2\[nH]c(-c3ccc(Br)cc3)cs2)cc1	EGFR L858R	–	–	36 nM
C=CC(=O)Nc1cc(Nc2nccc(-c3cn(C4CC4)c4ccccc34)n2)c(OC)cc1N(C)CCN(C)C	Epidermal growth factor receptor (EGFR, Homo sapiens, UniProt P00533, G719D)	TR-FRET	–	54.1 nM
CCN(CC)CCCn1cccc1/C=N/NC(=O)Nc1cc2c(Nc3ccc(F)c(Cl)c3)ncnc2cc1O[C@H]1CCOC1	EGFR	–	–	0.5 nM
COc1ccc(-c2nn(-c3ccc(S(C)(=O)=O)cc3)cc2C=N/N=c2\[nH]c(-c3ccc([N+](=O)[O-])cc3)cs2)cc1	EGFR L858R/T790M	–	–	80 nM
C=C(Cl)C(=O)Nc1cc(Nc2nc(Nc3cnn(C)c3)c3sccc3n2)c(OC)cc1N1CCN(C)CC1	EGFR	ELISA	–	> 1000 nM
COc1cc2ncnc(Nc3ccc(OCCCn4ccnc4[N+](=O)[O-])c(Cl)c3)c2cc1OCCCN1CCOCC1	EGFR	FRET	–	180 nM
CCC(=O)Nc1cc(Nc2nc(N3CCc4sccc4C3)c3cccnc3n2)c(OC)cc1N1CCSCC1	EGFR L858R/T790M	ELISA	–	> 1000 nM
O=[N+]([O-])c1ccc(-c2csc(Nc3ccc4c(O)ncnc4c3)n2)cc1	EGFR	ELISA	–	2.93 nM
